Results from ChEMBL document CHEMBL3227997, “Nucleosides. 110. Synthesis and antiherpes virus activity of some 2'-fluoro-2'-deoxyarabinofuranosylpyrimidine nucleosides” (J Med Chem, 1979).
Values after ≈ are worked out from the molar mass of the structure shown.

Experiments:
Human alphaherpesvirus 1 [1] = assay: Antiviral activity against HSV1 2931 infected in African green monkey Vero cells assessed as inhibition of virus replication at 0.1 ug/ml after 24 hrs relative to control; assay type: functional; conditions: Human alphaherpesvirus 1, 2931, Vero
In short: (§1)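 Vero monolayers infected with HSV-1 strain 2931 at about 1 PFU/cell, adsorbed 2 h, then overlaid with maintenance medium containing drug. Supernatants harvested 24 h later and titered on Vero monolayers.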

[2] = Cytotoxicity against mouse P815 cells assessed as growth inhibition after 96 hrs; assay type: cell-based; conditions: read-out: ID50
In short: (§2)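 Mouse leukemic lines grown in McCoy's medium with 15% fetal calf serum, starting at 40 000–60 000 cells/mL. Nucleoside added from a 50-fold concentrate; triplicate loosely capped tubes held at 37 °C in 5% CO2 for 96 h, controls reaching ~10^6 cells/mL. Cells counted electronically; percent growth inhibition calculated and the concentration for 50% inhibition reported.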

Human alphaherpesvirus 1 [3] = assay: Antiviral activity against HSV1 2931 infected in African green monkey Vero cells assessed as inhibition of virus replication at 1 ug/ml after 24 hrs relative to control; assay type: functional; conditions: Human alphaherpesvirus 1, 2931, Vero; in short: as §1
[4] = Cytotoxicity against mouse L5178Y cells assessed as growth inhibition after 96 hrs; assay type: cell-based; conditions: read-out: ID50; in short: as §2
Human alphaherpesvirus 1 [5] = assay: Antiviral activity against HSV1 2931 infected in African green monkey Vero cells assessed as inhibition of virus replication at 0.01 ug/ml after 24 hrs relative to control; assay type: functional; conditions: Human alphaherpesvirus 1, 2931, Vero; in short: as §1
Human alphaherpesvirus 1 [6] = assay: Antiviral activity against HSV1 2931 infected in African green monkey Vero cells assessed as inhibition of virus replication at 100 ug/ml after 24 hrs relative to control; assay type: functional; conditions: Human alphaherpesvirus 1, 2931, Vero; in short: as §1
Human alphaherpesvirus 1 [7] = assay: Antiviral activity against HSV1 2931 infected in African green monkey Vero cells assessed as inhibition of virus replication at 10 ug/ml after 24 hrs relative to control; assay type: functional; conditions: Human alphaherpesvirus 1, 2931, Vero; in short: as §1
Human alphaherpesvirus 1 [8] = assay: Potency index, ratio of compound activity to vidarabine activity against HSV1 2931; assay type: functional

For `Cc1cn([C@@H]2O[C@H](CO)[C@@H](O)[C@@H]2O)c(=O)[nH]c1=O`, the inhibition at 0.1 µg/mL (Human alphaherpesvirus 1 [1]) was less than 90%, the GI50 at 96 h [2] was 13 mg/L (≈ 50.3 µM) and the inhibition at 1 µg/mL (Human alphaherpesvirus 1 [3]) was greater than 90%. For the same compound, the GI50 at 96 h [4] was greater than 100 mg/L, the inhibition at 0.01 µg/mL (Human alphaherpesvirus 1 [5]) was less than 90% and the inhibition at 100 µg/mL (Human alphaherpesvirus 1 [6]) was 100%. It also gave an inhibition at 10 µg/mL (Human alphaherpesvirus 1 [7]) of 100%.
`Nc1nc(=O)n([C@@H]2O[C@H](CO)[C@@H](O)[C@@H]2F)cc1Br` showed an inhibition at 0.1 µg/mL (Human alphaherpesvirus 1 [1]) greater than 90%, a GI50 at 96 h [2] greater than 10 mg/L and an inhibition at 1 µg/mL (Human alphaherpesvirus 1 [3]) greater than 99%. For the same compound, the GI50 at 96 h [4] was 10 mg/L (≈ 30.9 µM), the inhibition at 0.01 µg/mL (Human alphaherpesvirus 1 [5]) was less than 90% and the inhibition at 10 µg/mL (Human alphaherpesvirus 1 [7]) was 100%.
For `Nc1ccn([C@@H]2O[C@H](CO)[C@@H](O)[C@@H]2F)c(=O)n1`, the inhibition at 0.1 µg/mL (Human alphaherpesvirus 1 [1]) was greater than 90%, the GI50 at 96 h [2] was 0.05 mg/L (≈ 0.204 µM) and the inhibition at 1 µg/mL (Human alphaherpesvirus 1 [3]) was greater than 90%. For the same compound, the GI50 at 96 h [4] was 0.05 mg/L (≈ 0.204 µM), the inhibition at 0.01 µg/mL (Human alphaherpesvirus 1 [5]) was less than 90% and the inhibition at 100 µg/mL (Human alphaherpesvirus 1 [6]) was greater than 100%. The inhibition at 10 µg/mL (Human alphaherpesvirus 1 [7]) was greater than 99.9%.
Work on `Nc1nc(=O)n([C@@H]2O[C@H](CO)[C@@H](O)[C@@H]2F)cc1F` yielded an inhibition at 0.1 µg/mL (Human alphaherpesvirus 1 [1]) greater than 90%, a GI50 at 96 h [2] of 0.4 mg/L (≈ 1.52 µM) and an inhibition at 1 µg/mL (Human alphaherpesvirus 1 [3]) greater than 99%. It also gave a GI50 at 96 h [4] of 0.5 mg/L (≈ 1.9 µM), an inhibition at 0.01 µg/mL (Human alphaherpesvirus 1 [5]) of less than 90% and an inhibition at 10 µg/mL (Human alphaherpesvirus 1 [7]) greater than 99.9%.
For `Nc1nc(=O)n([C@@H]2O[C@H](CO)[C@@H](O)[C@@H]2F)cc1Cl`, the inhibition at 0.1 µg/mL (Human alphaherpesvirus 1 [1]) was less than 90%, the GI50 at 96 h [2] was 1 mg/L (≈ 3.58 µM) and the inhibition at 1 µg/mL (Human alphaherpesvirus 1 [3]) was less than 90%. It also gave a GI50 at 96 h [4] of 1.4 mg/L (≈ 5.01 µM), an inhibition at 0.01 µg/mL (Human alphaherpesvirus 1 [5]) of less than 90% and an inhibition at 10 µg/mL (Human alphaherpesvirus 1 [7]) greater than 99.9%.
`Cl.Nc1nc(=O)n([C@@H]2O[C@H](CO)[C@@H](O)[C@@H]2F)cc1I` showed an inhibition at 0.1 µg/mL (Human alphaherpesvirus 1 [1]) greater than 99%, a GI50 at 96 h [2] of 14 mg/L and an inhibition at 1 µg/mL (Human alphaherpesvirus 1 [3]) greater than 100%. The GI50 at 96 h [4] was 48 mg/L, the Ratio (Human alphaherpesvirus 1 [8]) was 1000 and the inhibition at 0.01 µg/mL (Human alphaherpesvirus 1 [5]) was greater than 90%. It also gave an inhibition at 100 µg/mL (Human alphaherpesvirus 1 [6]) of 100% and an inhibition at 10 µg/mL (Human alphaherpesvirus 1 [7]) of 100%.
`O=c1ccn([C@@H]2O[C@H](CO)[C@@H](O)[C@@H]2F)c(=O)[nH]1` showed an inhibition at 0.1 µg/mL (Human alphaherpesvirus 1 [1]) of less than 90%, a GI50 at 96 h [2] greater than 10 mg/L and an inhibition at 1 µg/mL (Human alphaherpesvirus 1 [3]) greater than 99%. It also gave a GI50 at 96 h [4] greater than 10 mg/L, an inhibition at 0.01 µg/mL (Human alphaherpesvirus 1 [5]) of less than 90% and an inhibition at 10 µg/mL (Human alphaherpesvirus 1 [7]) greater than 99%.
With `O=c1[nH]c(=O)n([C@@H]2O[C@H](CO)[C@@H](O)[C@@H]2F)cc1F` the inhibition at 0.1 µg/mL (Human alphaherpesvirus 1 [1]) was greater than 99%, the GI50 at 96 h [2] was 0.7 mg/L (≈ 2.65 µM) and the inhibition at 1 µg/mL (Human alphaherpesvirus 1 [3]) was greater than 100%. For the same compound, the GI50 at 96 h [4] was 1 mg/L (≈ 3.79 µM), the inhibition at 0.01 µg/mL (Human alphaherpesvirus 1 [5]) was less than 90% and the inhibition at 10 µg/mL (Human alphaherpesvirus 1 [7]) was 100%.
In the case of `O=c1[nH]c(=O)n([C@@H]2O[C@H](CO)[C@@H](O)[C@@H]2F)cc1Cl`, the inhibition at 0.1 µg/mL (Human alphaherpesvirus 1 [1]) is reported as less than 90%, the GI50 at 96 h [2] is reported as 3.4 mg/L (≈ 12.1 µM) and the inhibition at 1 µg/mL (Human alphaherpesvirus 1 [3]) is reported as less than 90%. It also gave a GI50 at 96 h [4] of 1.4 mg/L (≈ 4.99 µM), an inhibition at 0.01 µg/mL (Human alphaherpesvirus 1 [5]) of less than 90% and an inhibition at 10 µg/mL (Human alphaherpesvirus 1 [7]) greater than 100%.
`O=c1[nH]c(=O)n([C@@H]2O[C@H](CO)[C@@H](O)[C@@H]2F)cc1Br` gave an inhibition at 0.1 µg/mL (Human alphaherpesvirus 1 [1]) of less than 90%, a GI50 at 96 h [2] of 1.6 mg/L (≈ 4.92 µM) and an inhibition at 1 µg/mL (Human alphaherpesvirus 1 [3]) greater than 99%. The GI50 at 96 h [4] was 0.9 mg/L (≈ 2.77 µM), the inhibition at 0.01 µg/mL (Human alphaherpesvirus 1 [5]) was less than 90% and the inhibition at 10 µg/mL (Human alphaherpesvirus 1 [7]) was greater than 100%.
In the case of `Nc1nc(=O)n([C@@H]2O[C@H](CO)[C@@H](O)[C@@H]2O)cc1I`, the inhibition at 0.1 µg/mL (Human alphaherpesvirus 1 [1]) is reported as less than 90%, the GI50 at 96 h [2] is reported as 0.08 mg/L (≈ 0.217 µM) and the inhibition at 1 µg/mL (Human alphaherpesvirus 1 [3]) is reported as greater than 90%. For the same compound, the GI50 at 96 h [4] was 0.2 mg/L (≈ 0.542 µM), the inhibition at 0.01 µg/mL (Human alphaherpesvirus 1 [5]) was less than 90% and the inhibition at 10 µg/mL (Human alphaherpesvirus 1 [7]) was greater than 100%.
For `O=c1[nH]c(=O)n([C@@H]2O[C@H](CO)[C@@H](O)[C@@H]2O)cc1I`, the inhibition at 0.1 µg/mL (Human alphaherpesvirus 1 [1]) was less than 90%, the GI50 at 96 h [2] was 16 mg/L (≈ 43.2 µM) and the inhibition at 1 µg/mL (Human alphaherpesvirus 1 [3]) was less than 90%. For the same compound, the GI50 at 96 h [4] was 30 mg/L (≈ 81.1 µM), the inhibition at 0.01 µg/mL (Human alphaherpesvirus 1 [5]) was less than 90% and the inhibition at 100 µg/mL (Human alphaherpesvirus 1 [6]) was greater than 100%. For the same compound, the inhibition at 10 µg/mL (Human alphaherpesvirus 1 [7]) was greater than 90%.
For `Cc1cn([C@@H]2O[C@H](CO)[C@@H](O)[C@@H]2F)c(=O)[nH]c1=O` [5-METHYL-2'-FLUOROARAURACIL], the inhibition at 0.1 µg/mL (Human alphaherpesvirus 1 [1]) was greater than 90%, the GI50 at 96 h [2] was 1.9 mg/L (≈ 7.3 µM) and the inhibition at 1 µg/mL (Human alphaherpesvirus 1 [3]) was greater than 99.9%. For the same compound, the GI50 at 96 h [4] was 1.6 mg/L (≈ 6.15 µM), the inhibition at 0.01 µg/mL (Human alphaherpesvirus 1 [5]) was less than 90% and the inhibition at 10 µg/mL (Human alphaherpesvirus 1 [7]) was 100%.
With `Nc1ccn([C@@H]2O[C@H](CO)[C@@H](O)[C@@H]2O)c(=O)n1` [CYTARABINE] the inhibition at 0.1 µg/mL (Human alphaherpesvirus 1 [1]) was less than 90%, the GI50 at 96 h [2] was 0.02 mg/L (≈ 0.0822 µM) and the inhibition at 1 µg/mL (Human alphaherpesvirus 1 [3]) was greater than 90%. For the same compound, the GI50 at 96 h [4] was 0.02 mg/L (≈ 0.0822 µM), the inhibition at 0.01 µg/mL (Human alphaherpesvirus 1 [5]) was less than 90% and the inhibition at 100 µg/mL (Human alphaherpesvirus 1 [6]) was greater than 100%. For the same compound, the inhibition at 10 µg/mL (Human alphaherpesvirus 1 [7]) was greater than 100%.
Work on `O=c1[nH]c(=O)n([C@@H]2O[C@H](CO)[C@@H](O)[C@@H]2F)cc1I` [FIALURIDINE] yielded an inhibition at 0.1 µg/mL (Human alphaherpesvirus 1 [1]) greater than 90%, a GI50 at 96 h [2] of 0.8 mg/L (≈ 2.15 µM) and an inhibition at 1 µg/mL (Human alphaherpesvirus 1 [3]) greater than 99.9%. It also gave a GI50 at 96 h [4] of 0.9 mg/L (≈ 2.42 µM), an inhibition at 0.01 µg/mL (Human alphaherpesvirus 1 [5]) of less than 90% and an inhibition at 10 µg/mL (Human alphaherpesvirus 1 [7]) greater than 100%.
Compound `Nc1nc(=O)n([C@H]2C[C@H](O)[C@@H](CO)O2)cc1I` [IBACITABINE] has an inhibition at 0.1 µg/mL (Human alphaherpesvirus 1 [1]) of less than 90%, a GI50 at 96 h [2] greater than 100 mg/L and an inhibition at 1 µg/mL (Human alphaherpesvirus 1 [3]) greater than 90%. For the same compound, the GI50 at 96 h [4] was greater than 100 mg/L, the inhibition at 0.01 µg/mL (Human alphaherpesvirus 1 [5]) was less than 90% and the inhibition at 10 µg/mL (Human alphaherpesvirus 1 [7]) was greater than 99.9%.
Compound `O=c1[nH]c(=O)n([C@H]2C[C@H](O)[C@@H](CO)O2)cc1I` [IDOXURIDINE] has an inhibition at 0.1 µg/mL (Human alphaherpesvirus 1 [1]) of less than 90%, a GI50 at 96 h [2] of 0.9 mg/L (≈ 2.54 µM) and an inhibition at 1 µg/mL (Human alphaherpesvirus 1 [3]) of less than 90%. For the same compound, the GI50 at 96 h [4] was 4.2 mg/L (≈ 11.9 µM), the inhibition at 0.01 µg/mL (Human alphaherpesvirus 1 [5]) was less than 90% and the inhibition at 100 µg/mL (Human alphaherpesvirus 1 [6]) was 100%. The inhibition at 10 µg/mL (Human alphaherpesvirus 1 [7]) was greater than 90%.
